This passage reports Tm and folding enthalpy results from the array DNA melting data of Ke et al. (doi:10.1101/2024.01.08.574731).

The nature of data set [1]: melting temperature; fluorescence melt of hairpins on a sequencing array, two-state fit, raised by 9.35 °C to match UV melts. The conditions noted are these: sodium 0.088 M. The essentials:
(§1)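 To match UV melts, fitted temperatures were raised by 9.35 °C. These fits were bootstrapped two-state models that gave melting temperature and folding enthalpy, combined by inverse variance over four replicates. The input was normalised Cy3 fluorescence of library hairpins with annealed Cy3 and quencher oligos on a sequenced MiSeq flow cell, imaged in 50 mM Na-HEPES pH 8.0, 25 mM NaCl in 2.5 °C steps up to 60 °C.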

Data set [2] in a line: folding enthalpy; higher = less favourable; fluorescence melt of hairpins on a sequencing array, two-state fit. The conditions noted are these: sodium 0.088 M. In a few lines: as §1

In the case of GTCGTTGGAAACAACGGC (.(((((....))))).), the Tm in data set [1] turned out to be 55.1 °C. Moreover, in data set [2], the folding enthalpy was -39.6 kcal/mol.

In the case of GTCGTTGGAAACAGTGAC (((..((....))..))), the Tm in data set [1] stood at 32.4 °C. Besides, in data set [2], the folding enthalpy is -13.5 kcal/mol.

For GTCTAAACGAAAGTTGAC (((..(((....)))))), the Tm in data set [1] is 34.5 °C. For the same sequence, in data set [2], the folding enthalpy is -17.7 kcal/mol.

As for GTCTAACGAAAGTTGAC (((.(((....)))))), the Tm in data set [1] was 43.6 °C. Moreover, the folding enthalpy in data set [2] is -24.9 kcal/mol.

As to GTCTAACGAAAGTTGGAC (((.(((....))).))), the Tm in data set [1] was 52 °C. Further, the folding enthalpy in data set [2] is -19.8 kcal/mol.

GTCTAACGAAAGTTTGAC (((.(((....))).))): the Tm in data set [1] came out at 47.6 °C. The folding enthalpy in data set [2] is -36.7 kcal/mol.

For the sequence GTCTAAGAAATTAGAC ((((((....)))))), in data set [1], the Tm came to 40.4 °C. In addition, the folding enthalpy in data set [2] is -25.8 kcal/mol.

As to GTCTAAGGAAACTTGGAC (((.(((....))).))), in data set [1], the Tm was 40.2 °C. Besides, the folding enthalpy in data set [2] is -21.9 kcal/mol.

GTCTAATCGAAAGATGAC (((..(((....)))))): in data set [1], the Tm worked out at 31.6 °C. Besides, in data set [2], the folding enthalpy is -14.8 kcal/mol.

Turning to GTCTACCCGAAAGGGGAC (((..(((....)))))), in data set [1], the Tm was determined as 36.2 °C. In data set [2], the folding enthalpy was -13.8 kcal/mol.

Turning to GTCTACCGAAAGGTGGAC (((.(((....))).))), the Tm in data set [1] came out at 60.6 °C. In addition, in data set [2], the folding enthalpy is -41.5 kcal/mol.

As for GTCTACGAAAGTAAGAC ((((((....))).))), the Tm in data set [1] was determined as 46.5 °C. The folding enthalpy in data set [2] is -24.2 kcal/mol.

For GTCTACGAAAGTAATGAC ((((((....)))..))), the Tm in data set [1] was 30.7 °C. The folding enthalpy in data set [2] was -17.6 kcal/mol.

Take GTCTACGAAAGTAGGGAC ((((((....)))..))): the Tm in data set [1] amounted to 32.3 °C. Further, the folding enthalpy in data set [2] is -16.2 kcal/mol.

Regarding GTCTACGAAAGTATAGAC ((((((....)))..))), the Tm in data set [1] was 36.2 °C. For the same sequence, the folding enthalpy in data set [2] was -24.4 kcal/mol.

For GTCTACGGAAACGTAGGC (.(((((....))))).), in data set [1], the Tm came out at 51.2 °C. The folding enthalpy in data set [2] was -29.2 kcal/mol.

Turning to GTCTAGGAAACTAGAC ((((((....)))))), the Tm in data set [1] stood at 50.8 °C. Also, the folding enthalpy in data set [2] is -39.2 kcal/mol.

On to GTCTAGGGAAACCTAGAC (((((((....))))))), for which the Tm in data set [1] was determined as 56.2 °C. Moreover, the folding enthalpy in data set [2] was -40.4 kcal/mol.

Take GTCTAGGGAAACCTGGAC (((.(((....))).))): in data set [1], the Tm came to 47.4 °C. In addition, the folding enthalpy in data set [2] is -30.2 kcal/mol.

As to GTCTATACGAAAGTAGAC (((..(((....)))))), in data set [1], the Tm is 36.7 °C. In addition, in data set [2], the folding enthalpy is -21.8 kcal/mol.

As to GTCTATGGAAACATAGAC (((((((....))))))), the Tm in data set [1] was determined as 54.9 °C. Further, the folding enthalpy in data set [2] is -42.7 kcal/mol.

Take GTCTATGGAAACGTAGAC (((((.(....).))))): the Tm in data set [1] was found to be 43.7 °C. Further, the folding enthalpy in data set [2] is -31.8 kcal/mol.

Turning to GTCTCCACGAAAGTGGAC (((..(((....)))))), in data set [1], the Tm turned out to be 32.2 °C. Also, in data set [2], the folding enthalpy was -7.36 kcal/mol.

For GTCTCCCGAAAGGGGAC (((.(((....)))))), the Tm in data set [1] came to 54.8 °C. The folding enthalpy in data set [2] was -31.4 kcal/mol.

In the case of GTCTCCGAAAGGAAAGAC ((((((....)))..))), in data set [1], the Tm worked out at 42.4 °C. For the same sequence, the folding enthalpy in data set [2] is -23.1 kcal/mol.

For GTCTCCGAAAGGAAGGAC ((((((....)))..))), the Tm in data set [1] was found to be 36.2 °C. Moreover, in data set [2], the folding enthalpy is -16.5 kcal/mol.

For GTCTCCGAAAGGACGAC ((((((....))).))), in data set [1], the Tm was found to be 46.7 °C. For the same sequence, the folding enthalpy in data set [2] is -27.5 kcal/mol.

Turning to GTCTCCGCGAAAGCGGAC (((..(((....)))))), in data set [1], the Tm stood at 34.2 °C. The folding enthalpy in data set [2] is -6.7 kcal/mol.

Turning to GTCTCGAAAGAGAC (((((....))))), the Tm in data set [1] came out at 60.5 °C. Also, the folding enthalpy in data set [2] was -24.8 kcal/mol.

For GTCTCGGGAAACCGGGAC (((.(((....))).))), the Tm in data set [1] was found to be 55.3 °C. Besides, the folding enthalpy in data set [2] is -38.4 kcal/mol.

Turning to GTCTCGGGAAACTGGGAC (((.(.(....).).))), the Tm in data set [1] was 37.2 °C. For the same sequence, the folding enthalpy in data set [2] is -29.3 kcal/mol.

Consider GTCTCTCGAAAGAGCGAC (((.(((....))).))), for which the Tm in data set [1] stood at 46.3 °C. For the same sequence, the folding enthalpy in data set [2] was -25.6 kcal/mol.

On to GTCTGAGGAAACTCGGAC (((.(((....))).))), for which the Tm in data set [1] was determined as 49.4 °C. In addition, in data set [2], the folding enthalpy was -36.2 kcal/mol.

As for GTCTGATCGAAAGATGAC (((..(((....)))))), in data set [1], the Tm is 30.1 °C. Besides, the folding enthalpy in data set [2] is -19.8 kcal/mol.

For GTCTGCCGAAAGGCCGAC (((.(((....))).))), in data set [1], the Tm was found to be 54.1 °C. In data set [2], the folding enthalpy was -25.6 kcal/mol.

With GTCTGCGAAAGCAGGAC ((((((....))).))), the Tm in data set [1] was determined as 57.8 °C. Moreover, the folding enthalpy in data set [2] is -11.4 kcal/mol.
